Source: PubChem BioAssay AID624075 (Broad Institute, 2012)
Calls of active or inactive are those of the source.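 How the source made its calls: active means fitted curve reaches -35% activity change at a concentration no higher than twice the top valid tested dose; inactive means the rest, including activity in the opposite direction.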

Tested on: not listed separately
Assay: P. aeruginosa PAK growth delay under chelation, dose response, whole organism, PAK strain, OD600, EDDHA, dry powder, set 4 (AID 624075)
Conditions: P. aeruginosa PAK growth with EDDHA, OD600, 28 h; at 100 µM (top of the series)
Summary of the method: (§1)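 Material: wild-type Pseudomonas aeruginosa PAK bacterial culture / Probe or stimulus: EDDHA, 2 µM / Medium: succinate M9 medium, pH 7.0 / Compound: concentration series from 100 µM down to 15 nM final / Detection: absorbance at 600 nm as growth measure / Schedule: 28 h growth at 30 °C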

Q: With `COCCC(C#N)c1ccc(F)cc1` (stereo not drawn) as the compound, how does the activity change, negative = growth inhibition read?
A: Its activity change, negative = growth inhibition is -1.57% (inactive).

Q: For `CCCCC(C#N)c1ccc(F)cn1` (stereo not drawn), which activity change, negative = growth inhibition is on record?
A: The activity change, negative = growth inhibition was -7.64% (inactive).

Q: For `CCCCC(c1ccc(Cl)cc1)c1nn[nH]n1` (stereo not drawn), which activity change, negative = growth inhibition is on record?
A: The activity change, negative = growth inhibition was -6.42% (inactive).

Q: Which activity change, negative = growth inhibition does the source give for `N#CC(c1ccc(Cl)cc1)c1ncccc1Cl` (stereo not drawn) here?
A: The activity change, negative = growth inhibition was -18.1% (inactive).

Q: Which activity change, negative = growth inhibition does the source give for `COCCNC(C#N)c1ccc(Cl)cc1` (stereo not drawn) here?
A: Its activity change, negative = growth inhibition is -2.09% (inactive).

Q: With `N#CC(c1ccc(Cl)cc1)c1ccc(Cl)cn1` (stereo not drawn) as the compound, how does the activity change, negative = growth inhibition read?
A: Its activity change, negative = growth inhibition is -13.9% (inactive).

Tested on: P. aeruginosa PAK growth with EDDHA, OD600, 28 h
Assay: as above
Conditions: not given
Summary of the method: as §1

Q: For `N#CC(c1ccc(Cl)cc1)c1cccc(C(F)(F)F)n1` (stereo not drawn), which AC35 is on record?
A: The AC35 was 71.1 µM.

Q: Which AC35 does the source give for `N#CC(c1ccc(F)cc1)c1cccc(C(F)(F)F)n1` (stereo not drawn) here?
A: Its AC35 is 88.7 µM.
